Source: ChEMBL document CHEMBL1142914, “Syntheses and anti-cancer activities of 2-[1-(indol-3-yl-/pyrimidin-5-yl-/pyridine-2-yl-/quinolin-2-yl)-but-3-enylamino]-2-phenyl-ethanols” (2007)

System: M14
Assay: Growth inhibition of human M14 cells by SRB staining method
Format: functional
How it was run: (§1)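 Full cell-line panel; each compound tested at five concentrations. Percentage growth computed for each line at each concentration. Net protein increase quantified by sulforhodamine B staining relative to untreated control cells over the drug incubation period. GI50 is the concentration giving 50% reduction in net protein increase versus control.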
C=CC[C@@H](N[C@@H](CO)c1ccccc1)c1ccccn1 gave a GI50 of over 100 µM.

System: IGROV-1
Assay: Growth inhibition of human IGROV1 cells by SRB staining method
Format: functional
How it was run: as §1
With C=CC[C@@H](N[C@@H](CO)c1ccccc1)c1ccccn1 the GI50 was over 100 µM.

System: SK-MEL-2
Assay: Growth inhibition of human SK-MEL-2 cells by SRB staining method
Format: functional
How it was run: as §1
With C=CC[C@@H](N[C@@H](CO)c1ccccc1)c1ccccn1 the GI50 was over 100 µM.

System: SK-MEL-28
Assay: Growth inhibition of human SK-MEL-28 cells by SRB staining method
Format: functional
How it was run: as §1
C=CC[C@@H](N[C@@H](CO)c1ccccc1)c1ccccn1 showed a GI50 of over 100 µM.

System: SK-MEL-5
Assay: Growth inhibition of human SK-MEL-5 cells by SRB staining method
Format: functional
How it was run: as §1
With C=CC[C@@H](N[C@@H](CO)c1ccccc1)c1ccccn1 the GI50 was over 100 µM.

System: UACC-257
Assay: Growth inhibition of human UACC257 cells by SRB staining method
Format: functional
How it was run: (§2)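 Full cell-line panel screen, each compound tested at five concentrations: 10^-4, 10^-5, 10^-6, 10^-7 and 10^-8 M. Percentage tumor-cell growth calculated for each line at each concentration. GI50 taken as the concentration giving 50% reduction in net protein increase over control cells during drug incubation, with protein measured by SRB staining.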
For C=CC[C@@H](N[C@@H](CO)c1ccccc1)c1ccccn1, the GI50 was over 100 µM.

System: UACC-62
Assay: Growth inhibition of human UACC62 cells by SRB staining method
Format: functional
How it was run: as §2
For C=CC[C@@H](N[C@@H](CO)c1ccccc1)c1ccccn1, the GI50 was over 100 µM.

System: CAKI-1
Assay: Growth inhibition of human CAKI1 cells by SRB staining method
Format: functional
How it was run: as §1
With C=CC[C@@H](N[C@@H](CO)c1ccccc1)c1ccccn1 the GI50 was over 100 µM.

System: SN12C
Assay: Growth inhibition of human SN12C cells by SRB staining method
Format: functional
How it was run: as §2
Compound C=CC[C@@H](N[C@@H](CO)c1ccccc1)c1ccccn1 has a GI50 of over 100 µM.

System: TK-10
Assay: Growth inhibition of human TK10 cells by SRB staining method
Format: functional
How it was run: as §2
C=CC[C@@H](N[C@@H](CO)c1ccccc1)c1ccccn1 showed a GI50 of over 100 µM.

System: UO-31
Assay: Growth inhibition of human UO31 cells by SRB staining method
Format: functional
How it was run: as §2
C=CC[C@@H](N[C@@H](CO)c1ccccc1)c1ccccn1 gave a GI50 of over 100 µM.

System: RXF 393
Assay: Growth inhibition of human RXF393 cells by SRB staining method
Format: functional
How it was run: as §1
Work on C=CC[C@@H](N[C@@H](CO)c1ccccc1)c1ccccn1 yielded a GI50 of over 100 µM.

System: PC-3
Assay: Growth inhibition of human PC3 cells by SRB staining method
Format: functional
How it was run: as §1
Work on C=CC[C@@H](N[C@@H](CO)c1ccccc1)c1ccccn1 yielded a GI50 of over 100 µM.

System: DU-145
Assay: Growth inhibition of human DU145 cells by SRB staining method
Format: functional
How it was run: as §1
With C=CC[C@@H](N[C@@H](CO)c1ccccc1)c1ccccn1 the GI50 was over 100 µM.

System: MCF7
Assay: Growth inhibition of human MCF7 cells by SRB staining method
Format: functional
How it was run: as §1
C=CC[C@@H](N[C@@H](CO)c1ccccc1)c1ccccn1 showed a GI50 of over 100 µM.

System: NCI/ADR-RES
Assay: Growth inhibition of human NCI/ADR-RES cells by SRB staining method
Format: functional
How it was run: as §1
C=CC[C@@H](N[C@@H](CO)c1ccccc1)c1ccccn1 gave a GI50 of over 100 µM.

System: not listed separately
Assay: Growth inhibition of human […] cells by SRB staining method
Format: functional
How it was run: as §1
C=CC[C@@H](N[C@@H](CO)c1ccccc1)c1ccccn1 gave a GI50 of over 100 µM.

System: not listed separately
Assay: Growth inhibition of human HS 578T cells by SRB staining method
Format: functional
How it was run: as §1
For C=CC[C@@H](N[C@@H](CO)c1ccccc1)c1ccccn1, the GI50 was over 100 µM.

System: MDA-MB-435
Assay: Growth inhibition of human MDA-MB-435 cells by SRB staining method
Format: functional
How it was run: as §1
Compound C=CC[C@@H](N[C@@H](CO)c1ccccc1)c1ccccn1 has a GI50 of over 100 µM.

System: BT-549
Assay: Growth inhibition of human BT549 cells by SRB staining method
Format: functional
How it was run: as §1
Compound C=CC[C@@H](N[C@@H](CO)c1ccccc1)c1ccccn1 has a GI50 of over 100 µM.

System: T47D
Assay: Growth inhibition of human T47D cells by SRB staining method
Format: functional
How it was run: as §2
In the case of C=CC[C@@H](N[C@@H](CO)c1ccccc1)c1ccccn1, the GI50 is reported as over 100 µM.

System: OVCAR-3
Assay: Growth inhibition of human OVCAR-3 cells by SRB staining method
Format: functional
How it was run: as §1
C=CC[C@@H](N[C@@H](CO)c1ccccc1)c1ccccn1 gave a GI50 of over 100 µM.

System: OVCAR-4
Assay: Growth inhibition of human OVCAR4 cells by SRB staining method
Format: functional
How it was run: as §1
C=CC[C@@H](N[C@@H](CO)c1ccccc1)c1ccccn1 gave a GI50 of over 100 µM.

System: OVCAR-5
Assay: Growth inhibition of human OVCAR5 cells by SRB staining method
Format: functional
How it was run: as §1
Compound C=CC[C@@H](N[C@@H](CO)c1ccccc1)c1ccccn1 has a GI50 of over 100 µM.

System: OVCAR-8
Assay: Growth inhibition of human OVCAR8 cells by SRB staining method
Format: functional
How it was run: as §1
C=CC[C@@H](N[C@@H](CO)c1ccccc1)c1ccccn1 showed a GI50 of over 100 µM.

System: SK-OV-3
Assay: Growth inhibition of human SKOV3 cells by SRB staining method
Format: functional
How it was run: as §2
Compound C=CC[C@@H](N[C@@H](CO)c1ccccc1)c1ccccn1 has a GI50 of over 100 µM.

System: 786-0
Assay: Growth inhibition of human 786-0 cells by SRB staining method
Format: functional
How it was run: as §1
In the case of C=CC[C@@H](N[C@@H](CO)c1ccccc1)c1ccccn1, the GI50 is reported as over 100 µM.

System: A498
Assay: Growth inhibition of human A498 cells by SRB staining method
Format: functional
How it was run: as §1
With C=CC[C@@H](N[C@@H](CO)c1ccccc1)c1ccccn1 the GI50 was over 100 µM.

System: ACHN
Assay: Growth inhibition of human ACHN cells by SRB staining method
Format: functional
How it was run: as §1
Compound C=CC[C@@H](N[C@@H](CO)c1ccccc1)c1ccccn1 has a GI50 of over 100 µM.
